Reference: ChEMBL document CHEMBL1125639, “Synthesis and resolution of (+-)-7-chloro-8-hydroxy-1-(3'-iodophenyl)-3-methyl-2,3,4,5-tetrahydro- 1H-3- benzazepine (TISCH): a high affinity and selective iodinated ligand for CNS D1 dopamine receptor” (J Med Chem, 1991)

What was measured:
Rattus norvegicus [1] = assay: Regional brain distribution of compound in rats striatum after an intravenous injection was measured at 4 hr; assay type: ADME, organism-based; conditions: in vivo
Method in brief: (§1)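 After femoral-vein injection of [125I]-labeled ligand (2-5 μCi, ~2200 Ci/mmol, 0.2 mL saline, ether anesthesia) into male Sprague-Dawley rats (225-300 g), brains were dissected into cortex, striatum and cerebellum, weighed and gamma-counted. % dose/gram calculated against diluted initial dose; regional ratio = % dose/gram of region divided by that of cerebellum.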

Rattus norvegicus [2] = assay: Biodistribution of compound in rats heart after an intravenous injection was measured at 4 hr; assay type: ADME, organism-based; conditions: in vivo
Method in brief: (§2)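 Male Sprague-Dawley rats (225-300 g), free access to food and water. Under ether anesthesia, given 0.2 mL saline containing 125I-labelled ligand (2-5 μCi, ~2200 Ci/mmol) into the femoral vein. Killed by cardiac excision at set times. Organs removed, weighed and gamma-counted. % dose/organ is taken against diluted injectate aliquots, with blood and muscle assumed to be 7% and 40% of body weight. Mean of 3 rats ± std dev.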

Rattus norvegicus [3] = assay: Biodistribution of compound in rats heart after an intravenous injection was measured at 30 min; assay type: ADME, organism-based; conditions: in vivo, 0.5 h; method in brief: as §2
Rattus norvegicus [4] = assay: Biodistribution of compound in rats lung after an intravenous injection was measured at 2 min; assay type: ADME, organism-based; conditions: in vivo; method in brief: as §2
Rattus norvegicus [5] = assay: Biodistribution of compound in rats brain after an intravenous injection was measured at 30 min; assay type: ADME, organism-based; conditions: in vivo, 0.5 h
Method in brief: (§3)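 Rats (male Sprague-Dawley, 225-300 g) given the 125I ligand (2-5 μCi, ~2200 Ci/mmol) in 0.2 mL saline via the femoral vein under ether anesthesia, then killed at set times. Whole brain removed, weighed and gamma-counted. % dose/organ is taken against diluted injectate aliquots. Mean of 3 rats ± std dev.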

Rattus norvegicus [6] = assay: Biodistribution of compound in rats muscle after an intravenous injection was measured at 4 hr; assay type: ADME, organism-based, Muscle tissue; conditions: in vivo; method in brief: as §2
Rattus norvegicus [7] = assay: Biodistribution of compound in rats muscle after an intravenous injection was measured at 1 hr; assay type: ADME, organism-based, Muscle tissue; conditions: in vivo; method in brief: as §2
[8] = (§4) Biodistribution ratio measured as the ratio of compound present in brain to that of blood at 4 hr after intravenous injection; assay type: ADME, organism-based; conditions: rat
Method in brief: (§5)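 Male Sprague-Dawley rats (225-300 g) given 0.2 mL saline containing [125I]-labeled ligand (2-5 μCi, ~2200 Ci/mmol) via femoral vein under ether anesthesia; sacrificed at set times by cardiac excision. Brain and blood weighed and gamma-counted against diluted injectate; ratio taken from % dose/gram values, 3 rats per time point.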

Rattus norvegicus [9] = assay: as §4; assay type: ADME, organism-based; conditions: brain, 4 h; method in brief: as §5
Rattus norvegicus [10] = assay: Biodistribution of compound in rats spleen after an intravenous injection was measured at 4 hr; assay type: ADME, organism-based; conditions: in vivo; method in brief: as §2
Rattus norvegicus [11] = assay: Biodistribution of compound in rats blood after an intravenous injection was measured at 2 min; assay type: ADME, organism-based; conditions: in vivo; method in brief: as §2
Rattus norvegicus [12] = assay: Biodistribution of compound in rats blood after an intravenous injection was measured at 24 hr; assay type: ADME, organism-based; conditions: in vivo; method in brief: as §2
Rattus norvegicus [13] = assay: Biodistribution of compound in rats skin after an intravenous injection was measured at 1 hr; assay type: ADME, organism-based, Zone of skin; conditions: in vivo; method in brief: as §2
Rattus norvegicus [14] = assay: Biodistribution of compound in rats muscle after an intravenous injection was measured at 24 hr; assay type: ADME, organism-based, Muscle tissue; conditions: in vivo; method in brief: as §2
Rattus norvegicus [15] = assay: Biodistribution of compound in rats thyroid after an intravenous injection was measured at 4 hr; assay type: ADME, organism-based, Thyroid gland; conditions: in vivo
Method in brief: (§6)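 Male Sprague-Dawley rats (225-300 g), free access to food and water; under ether anesthesia, 0.2 mL saline containing [125I]-labeled ligand (2-5 μCi, ~2200 Ci/mmol) injected into femoral vein; killed by cardiac excision under ether at set times. […] removed, weighed, gamma-counted; % dose/organ from comparison with diluted aliquots of injectate; mean of 3 rats ± std dev.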

Rattus norvegicus [16] = assay: Biodistribution of compound in rats spleen after an intravenous injection was measured at 1 hr; assay type: ADME, organism-based; conditions: in vivo; method in brief: as §2
[17] = Ratio of regional brain distribution in striatum to that of cerebellum at 2 min after intravenous injection; assay type: functional; method in brief: as §1
Rattus norvegicus [18] = assay: Biodistribution of compound in rats kidney after an intravenous injection was measured at 2 min; assay type: ADME, organism-based; conditions: in vivo; method in brief: as §2
Rattus norvegicus [19] = assay: Biodistribution of compound in rats liver after an intravenous injection was measured at 2 min; assay type: ADME, organism-based; conditions: in vivo; method in brief: as §2
Rattus norvegicus [20] = assay: Biodistribution of compound in rats heart after an intravenous injection was measured at 1 hr; assay type: ADME, organism-based; conditions: in vivo; method in brief: as §2
Rattus norvegicus [21] = assay: Biodistribution of compound in rats thyroid after an intravenous injection was measured at 24 hr; assay type: ADME, organism-based, Thyroid gland; conditions: in vivo; method in brief: as §6
Rattus norvegicus [22] = assay: Biodistribution of compound in rats blood after an intravenous injection was measured at 30 min; assay type: ADME, organism-based; conditions: in vivo, 0.5 h; method in brief: as §2
Rattus norvegicus [23] = assay: Biodistribution of compound in rats thyroid after an intravenous injection was measured at 2 min; assay type: ADME, organism-based, Thyroid gland; conditions: in vivo; method in brief: as §6
Rattus norvegicus [24] = assay: Biodistribution of compound in rats spleen after an intravenous injection was measured at 24 hr; assay type: ADME, organism-based; conditions: in vivo; method in brief: as §2
Rattus norvegicus [25] = assay: Biodistribution of compound in rats brain after an intravenous injection was measured at 4 hr; assay type: ADME, organism-based; conditions: in vivo; method in brief: as §3
Rattus norvegicus [26] = assay: Biodistribution of compound in rats liver after an intravenous injection was measured at 1 hr; assay type: ADME, organism-based; conditions: in vivo; method in brief: as §2
Rattus norvegicus [27] = assay: Biodistribution of compound in rats liver after an intravenous injection was measured at 4 hr; assay type: ADME, organism-based; conditions: in vivo; method in brief: as §2

With `CN1CCc2cc(Cl)c(O)cc2[C@@H](c2cccc(I)c2)C1` as the compound, how does the Biodistribution (Rattus norvegicus [1]) read?
The Biodistribution was 0.6.

And the Biodistribution (Rattus norvegicus [2])?
Its Biodistribution is 0.014.

What about the Biodistribution (Rattus norvegicus [3]) of the same compound?
The Biodistribution was 0.137.

And the Biodistribution (Rattus norvegicus [4])?
The Biodistribution was 10.18.

And the Biodistribution (Rattus norvegicus [5])?
The Biodistribution was 0.798.

What about the Biodistribution (Rattus norvegicus [6]) of the same compound?
Its Biodistribution is 1.17.

And the Biodistribution (Rattus norvegicus [7])?
The Biodistribution was 8.59.

What about the Kp at 4 h [8] of the same compound?
The Kp at 4 h was 5.23.

What about the Kp at 4 h ([8]; brain / blood) of the same compound?
Its Kp at 4 h is 5.23.

And the Biodistribution (Rattus norvegicus [9])?
The Biodistribution was 5.23%.

And the Biodistribution (Rattus norvegicus [10])?
Its Biodistribution is 0.015.

What about the Biodistribution (Rattus norvegicus [11]) of the same compound?
Its Biodistribution is 3.28.

What about the Biodistribution (Rattus norvegicus [12]) of the same compound?
The Biodistribution was 0.046.

And the Biodistribution (Rattus norvegicus [13])?
Its Biodistribution is 7.42.

What about the Biodistribution (Rattus norvegicus [14]) of the same compound?
Its Biodistribution is 0.201.

What about the Biodistribution (Rattus norvegicus [15]) of the same compound?
Its Biodistribution is 0.118.

And the Biodistribution (Rattus norvegicus [16])?
The Biodistribution was 0.123.

And the Ratio [17]?
The Ratio was 1.28.

What about the Biodistribution (Rattus norvegicus [18]) of the same compound?
Its Biodistribution is 4.92.

What about the Biodistribution (Rattus norvegicus [19]) of the same compound?
The Biodistribution was 15.78.

What about the Biodistribution (Rattus norvegicus [20]) of the same compound?
The Biodistribution was 0.088.

What about the Biodistribution (Rattus norvegicus [21]) of the same compound?
The Biodistribution was 0.268.

And the Biodistribution (Rattus norvegicus [22])?
Its Biodistribution is 0.773.

What about the Biodistribution (Rattus norvegicus [23]) of the same compound?
Its Biodistribution is 0.121.

And the Biodistribution (Rattus norvegicus [24])?
Its Biodistribution is 0.001.

And the Biodistribution (Rattus norvegicus [25])?
Its Biodistribution is 0.102.

What about the Biodistribution (Rattus norvegicus [26]) of the same compound?
The Biodistribution was 9.814.

And the Biodistribution (Rattus norvegicus [27])?
Its Biodistribution is 7.638.
